# Laboratory results published in ChEMBL document CHEMBL1764988, “Synthesis of 2-(substituted phenyl)-3,5,5-trimethylmorpholine analogues and their effects on monoamine uptake, nicotinic acetylcholine receptor function, and behavioral effects of nicotine” (J Med Chem, 2011).
# Experiments:
# Mus musculus [1] = species: Mus musculus; test: Antinociceptive activity in ICR mouse assessed as inhibition of nicotine-induced response by tail flick test; assay type: functional
# In short: (§1)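 Male ICR mice (20–25 g) were used to test blockade of acute nicotine effects (tail-flick, hot-plate, locomotor activity, body temperature). At least four doses of test compound were given, with at least eight mice per dose group. Results were expressed as AD50 (mg/kg) with confidence limits, or as % effect at the highest dose tested.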
# [2] = molecular target: Nicotinic acetylcholine receptor alpha-1/beta-1 (Homo sapiens, UniProt P02708+P11230); test: Antagonist activity at human alpha1beta1 nAChR in HEK293 cells assessed as inhibition of carbamylcholine-induced radiolabeled Rb ion efflux; assay type: functional, cell-based
# In short: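 86Rb+ efflux from human nAChR subtypes naturally or heterologously expressed in human cell lines. Cells were stimulated with a subtype-specific EC80–EC90 concentration of the full agonist carbamylcholine, alone or with test ligand (log molar series). Specific efflux was expressed as percent of control. IC50 values are means from three independent experiments; SEM is given as a multiplication/division factor.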
# Mus musculus [3] = species: Mus musculus; test: Effect on body temperature in ICR mouse assessed as inhibition of nicotine-induced hypothermic response; assay type: functional; in short: as §1
# Mus musculus [4] = species: Mus musculus; test: Effect on behavioral activity in ICR mouse assessed as inhibition of nicotine-induced locomotory response; assay type: functional; in short: as §1
# [5] = molecular target: Sodium-dependent dopamine transporter (Homo sapiens, UniProt Q01959); test: Inhibition of human DAT in HEK293 cells assessed as inhibition of [3H]dopamine uptake; assay type: cell-based
# In short: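 [3H]DA, [3H]NE or [3H]5HT uptake was measured by the corresponding human transporter stably expressed in HEK-293 cells. Values are mean ± standard error of three independent experiments, each run in triplicate.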
# Mus musculus [6] = species: Mus musculus; test: Antinociceptive activity in ICR mouse assessed as inhibition of nicotine-induced response by hotplate test; assay type: functional; in short: as §1
# Chain of Sodium-dependent dopamine transporter (Q01959 whole entry): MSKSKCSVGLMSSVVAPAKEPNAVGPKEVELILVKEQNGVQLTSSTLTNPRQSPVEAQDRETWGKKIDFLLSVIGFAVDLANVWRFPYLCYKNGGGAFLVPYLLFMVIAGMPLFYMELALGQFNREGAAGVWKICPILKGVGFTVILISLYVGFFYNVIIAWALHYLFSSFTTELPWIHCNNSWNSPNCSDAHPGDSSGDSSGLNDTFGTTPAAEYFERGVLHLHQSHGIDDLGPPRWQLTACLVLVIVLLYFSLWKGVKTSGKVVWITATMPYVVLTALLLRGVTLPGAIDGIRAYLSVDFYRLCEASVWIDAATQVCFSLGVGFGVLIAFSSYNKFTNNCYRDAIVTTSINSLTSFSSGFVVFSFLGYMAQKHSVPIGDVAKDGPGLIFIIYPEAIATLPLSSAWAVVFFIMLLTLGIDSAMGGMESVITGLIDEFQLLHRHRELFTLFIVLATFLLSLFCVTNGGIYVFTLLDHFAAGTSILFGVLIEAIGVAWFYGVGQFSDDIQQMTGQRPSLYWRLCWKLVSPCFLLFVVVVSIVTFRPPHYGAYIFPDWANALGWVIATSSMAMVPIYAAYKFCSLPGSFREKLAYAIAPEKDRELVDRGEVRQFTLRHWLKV
# Chain of Nicotinic acetylcholine receptor alpha-1/beta-1 (P02708 whole entry): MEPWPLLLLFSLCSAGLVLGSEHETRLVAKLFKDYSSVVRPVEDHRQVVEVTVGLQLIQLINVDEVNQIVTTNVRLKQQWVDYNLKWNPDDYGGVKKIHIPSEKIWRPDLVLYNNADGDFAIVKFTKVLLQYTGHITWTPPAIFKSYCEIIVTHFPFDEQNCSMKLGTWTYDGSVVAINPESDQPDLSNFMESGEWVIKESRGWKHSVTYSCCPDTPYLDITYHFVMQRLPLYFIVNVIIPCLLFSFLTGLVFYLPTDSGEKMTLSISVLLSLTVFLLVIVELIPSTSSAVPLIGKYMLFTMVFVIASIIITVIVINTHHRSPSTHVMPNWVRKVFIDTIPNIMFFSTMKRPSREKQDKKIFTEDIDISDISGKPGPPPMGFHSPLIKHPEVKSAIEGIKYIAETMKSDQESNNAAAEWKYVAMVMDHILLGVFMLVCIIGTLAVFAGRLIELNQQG
# Chain of Nicotinic acetylcholine receptor alpha-1/beta-1 (P11230 whole entry): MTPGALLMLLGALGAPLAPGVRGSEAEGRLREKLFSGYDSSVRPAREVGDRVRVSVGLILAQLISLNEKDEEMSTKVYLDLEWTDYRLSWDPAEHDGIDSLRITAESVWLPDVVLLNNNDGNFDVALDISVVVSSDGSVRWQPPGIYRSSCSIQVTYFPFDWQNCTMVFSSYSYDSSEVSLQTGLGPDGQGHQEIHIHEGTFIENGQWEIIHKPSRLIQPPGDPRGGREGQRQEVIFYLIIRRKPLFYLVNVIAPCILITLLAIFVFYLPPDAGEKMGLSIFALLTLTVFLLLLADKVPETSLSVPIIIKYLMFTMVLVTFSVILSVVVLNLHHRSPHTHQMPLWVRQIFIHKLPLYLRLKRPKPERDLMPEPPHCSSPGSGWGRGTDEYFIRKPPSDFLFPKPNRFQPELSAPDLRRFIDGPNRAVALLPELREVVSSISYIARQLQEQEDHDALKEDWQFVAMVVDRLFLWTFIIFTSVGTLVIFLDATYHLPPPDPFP
Structure (SMILES),AD50 (Mus musculus [1]),IC50 [2],AD50 (Mus musculus [3]),AD50 (Mus musculus [4]),IC50 [5],AD50 (Mus musculus [6])
C[C@@H]1N(C)C(C)(C)CO[C@@]1(O)c1cccc(Cl)c1,0.13 mg/kg,21 µM,>20 mg/kg,3.8 mg/kg,0.23 µM,>20 mg/kg
C[C@H]1NC(C)(C)CO[C@]1(O)c1cccc(Cl)c1,1.26 mg/kg,–,>20 mg/kg,>20 mg/kg,–,3.9 mg/kg
C[C@@H]1NC(C)(C)CO[C@@]1(O)c1cccc(Br)c1,0.006 mg/kg,7.3 µM,>20 mg/kg,2.1 mg/kg,0.044 µM,>20 mg/kg
CCC[C@@H]1NC(C)(C)CO[C@@]1(O)c1cccc(Cl)c1,0.017 mg/kg,–,>20 mg/kg,0.49 mg/kg,–,>20 mg/kg
